Data set [1] relates to Leishmania donovani. The data set is described as follows: Antileishmanial activity against sitamaquine-resistant wild type promastigote stage of Leishmania donovani MHOM/ET/67/HU3 infected in mouse macrophages assessed as reduction in parasite viability measured after 48 hrs by Giemsa staining-based assay. The conditions noted are these: MHOM/ET/67/HU3, Macrophage. The data set is classed as functional, organism-based.

For data set [2], the system named is Leishmania donovani. Description: Antileishmanial activity against wild type promastigote stage of Leishmania donovani LV9 infected in mouse macrophages assessed as reduction in parasite viability measured after 48 hrs by Giemsa staining-based assay. The conditions noted are these: LV9, 48 h. The class given is functional, organism-based.
The test system of data set [3] is Leishmania donovani. Description: Antileishmanial activity against amastigotes stage of Leishmania donovani D10 infected in mouse RAW264.7 cells assessed as reduction in cell viability incubated from 24 to 72 hrs by Giemsa staining-based assay. The class given is functional, organism-based. The conditions noted are these: D10, RAW264.7.
Data set [4] relates to Leishmania donovani. The data set is described as follows: Antileishmanial activity against Leishmania donovani promastigotes assessed as reduction in parasite viability in presence of 50 uM iron chelator desferrioxamine measured after 24 hrs by microplate alamar blue assay. The class given is functional, organism-based. Put shortly:
(§1)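 L. donovani promastigotes (MHOM/NP/02/BPK282/0cl4, late log/stationary phase) seeded at 10^6 cells/mL in complete HOMEM, preincubated 24 h at 26 °C with desferrioxamine at four nontoxic doses (1:2 dilutions). Compounds added over a range spanning each one's IC50. Viability read by alamarBlue absorbance at 550/630 nm. FIC values plotted as isobolograms. Duplicates.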
Background: The colour change of resazurin is a common sign of viable cells or microbes.

Data set [5] deals with Leishmania donovani. Description: Antileishmanial activity against Leishmania donovani promastigotes assessed as reduction in parasite viability in presence of 25 uM iron chelator desferrioxamine measured after 24 hrs by microplate alamar blue assay. The data set is classed as functional, organism-based. Put shortly:
as §1

Data set [6] relates to Leishmania donovani. The data set is described as follows: Induction of ROS generation in Leishmania donovani promastigotes assessed as increase in intracellular ROS level at IC50 measured after 24 hrs by H2DCFDA probe based fluorimetry analysis. The data set is classed as functional, organism-based.
The subject of data set [7] is Leishmania donovani. The data set is described as follows: Antileishmanial activity against Leishmania donovani promastigotes assessed as reduction in parasite viability in presence of 100 uM iron chelator desferrioxamine measured after 24 hrs by microplate alamar blue assay. The class given is functional, organism-based. The procedure, abridged:
as §1

Data set [8] relates to Leishmania donovani. The data set is described as follows: Additive antileishmanial activity against Leishmania donovani promastigotes measured after 24 hrs in presence of iron chelator desferrioxamine by microplate alamar blue assay. The class given is functional, organism-based. Put shortly: as §1
Data set [9] deals with Leishmania donovani. The data set is described as follows: Antileishmanial activity against Leishmania donovani promastigotes assessed as reduction in parasite viability in presence of […] iron chelator desferrioxamine measured after 24 hrs by microplate alamar blue assay. The class given is functional, organism-based. The procedure, abridged: as §1
The subject of data set [10] is Leishmania donovani. The data set is described as follows: Induction of ROS generation in Leishmania donovani promastigotes assessed as increase in intracellular ROS level at IC50 measured up to 60 mins by H2DCFDA probe based fluorimetry analysis. The data set is classed as functional, organism-based. The following applies: time min <=60.
Data set [11] can be described thus: Drug localization in Leishmania donovani MHOM/NP/O2/BPK282/0cl4 promastigote at IC50 […] by TO-PRO-3 dye based confocal microscopy analysis. The data set is classed as ADME.
Data set [12] is described as follows: Drug localization in nucleus of Leishmania donovani MHOM/NP/O2/BPK282/0cl4 promastigote at IC50 incubated for 40 to 45 mins by TO-PRO-3 staining based confocal microscopy analysis. The class given is ADME, subcellular. The conditions noted are these: time 40-45 min.
A short description of data set [13]: Drug localization in kinetoplast of Leishmania donovani MHOM/NP/O2/BPK282/0cl4 promastigote at IC50 incubated for 40 to 45 mins by TO-PRO-3 staining based confocal microscopy analysis. The data set is classed as ADME, subcellular. The conditions noted are these: time 40-45 min.
Data set [14] can be described thus: Drug localization in cytoplasm of Leishmania donovani MHOM/NP/O2/BPK282/0cl4 promastigote at IC50 incubated for 40 to 45 mins by TO-PRO-3 dye based confocal microscopy analysis. The conditions noted are these: time 40-45 min. The data set is classed as ADME, subcellular.
Data set [15] relates to Leishmania donovani. The data set is described as follows: Antileishmanial activity against HePC-resistant wild type promastigote stage of Leishmania donovani MHOM/ET/67/HU3 infected in mouse macrophages assessed as reduction in parasite viability measured after 48 hrs by Giemsa staining-based assay. The following applies: MHOM/ET/67/HU3, Macrophage.
Data set [16] has as its system Leishmania donovani. The data set is described as follows: Induction of ROS generation in Leishmania donovani promastigotes at 22 uM measured after 24 hrs by H2DCFDA probe based fluorimetry analysis. The data set is classed as functional, organism-based. Put shortly:
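Late log/stationary L. donovani promastigotes seeded at 10^6 cells mL–1 in HOMEM with 20% FBS and treated 24 h at 26 °C; untreated cells served as negative control. Cells were washed in PBS (pH 7.4), loaded with 10 μM H2DCFDA and kept 35 min in the dark at 26 °C. DCF fluorescence read at ex 488/em 530 nm over 1–60 min. Three independent experiments, each in triplicate.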

Data set [17] relates to Leishmania donovani. Description: Antileishmanial activity against Leishmania donovani MHOM/MA(BE)/67/ITMAP263 promastigotes infected in primary mouse peritoneal macrophage assessed as reduction in parasite viability measured after 4 days by Giemsa staining-based assay. The data set is classed as functional, organism-based. The following applies: MHOM/MA(BE)/67/ITMAP263, Peritoneal macrophage, 96 h.

Active and inactive are the calls of the source. The rule behind the calls is not given here.

`C=CCO[C@@]1(C(F)(F)F)O[C@@H]2C[C@@]3(C)C[C@H]4[C@H](C)CC[C@@H]([C@H]1C)[C@@]24OO3`: the IC50 – broadly, the concentration at which inhibition is half-maximal – came out at 1.6 µM with Leishmania donovani [1] and 6.3 µM in the data set on Leishmania donovani [2].
As to `OCCCCCCC1CCOOC2(CCCCCCCCCCC2)OOC1` (configuration not stated), the IC50 with Leishmania donovani [3] was 6.7 µM.
In the case of `COc1ccc(N[C@@]2(C(F)(F)F)O[C@@H]3C[C@@]4(C)C[C@H]5[C@H](C)CC[C@@H]([C@H]2C)[C@@]35OO4)cc1`, the figures for the IC50 in the data set on Leishmania donovani [1] and in the data set with Leishmania donovani [2] were 0.38 µM and 1.5 µM, respectively.
Consider `CCCCC1(CCCC)CO[C@@](C)(OC)[C@@H](CNCCCn2ccnc2)C1` (racemic), for which the IC50 in the data set with Leishmania donovani [4] amounted to 5.6 µM; with Leishmania donovani [5] it was 5.3 µM; in the data set with Leishmania donovani [7], 4.6 µM; with Leishmania donovani [9], 5.4 µM. Also, the result with Leishmania donovani [6], with Leishmania donovani [8] and with Leishmania donovani [10] was Active.
Consider `CCCCC1(CCCC)CO[C@@](C)(OC)[C@@H](CNCCCCNc2c3ccc(Cl)cc3nc3ccc(OC)cc23)C1` (racemic), for which the Drug uptake entry in data set [11] is given as “Active”.
Regarding `CCCCC1(CCCC)C[C@H](CNCCCCNc2ccc([N+](=O)[O-])c3nonc23)[C@](C)(OC)OO1` (racemic), the Drug uptake result in [12] is reported as “Not Active”; in data set [13] it was “Active”; in data set [14], “Active”.
With `CCCCC1(CCCC)C[C@H](CNCCCn2ccnc2)[C@](C)(OC)OO1` (racemic), the IC50 in the data set on Leishmania donovani [4] is 9.3 µM; with Leishmania donovani [5], 8.9 µM; with Leishmania donovani [7], 6.5 µM; in the data set with Leishmania donovani [9], 6.6 µM. The result in the data set with Leishmania donovani [6], in the data set on Leishmania donovani [8] and in the data set on Leishmania donovani [10] was Active.
Take `CCCCCCCCCCCCCCCCOP(=O)([O-])OCC[N+](C)(C)C` [MILTEFOSINE]: the IC50 in the data set on Leishmania donovani [15] came out at 68.1 µM; with Leishmania donovani [1], 1.9 µM. Moreover, in the data set on Leishmania donovani [16], the outcome was Active.
Take `NC[C@@H]1O[C@H](O[C@H]2[C@@H](O)[C@H](O[C@@H]3[C@@H](O)[C@H](N)C[C@H](N)[C@H]3O[C@H]3O[C@H](CO)[C@@H](O)[C@H](O)[C@H]3N)O[C@@H]2CO)[C@H](N)[C@@H](O)[C@@H]1O` [PAROMOMYCIN]: the IC50 in the data set with Leishmania donovani [17] was found to be 19.7 µM.

The values are drawn from ChEMBL document CHEMBL4699585, “Evaluation of the Pharmacophoric Role of the O-O Bond in Synthetic Antileishmanial Compounds: Comparison between 1,2-Dioxanes and Tetrahydropyrans” (J Med Chem, 2020).
